Test results: ChEMBL document CHEMBL4689842, “EUbOPEN Chemogenomics Library wave 1” (2021)

System: U2OS
Assay: Multiplex assay against U2OS
Type: toxicity, cell-based
Details: human
Procedure, shortened: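 Values for tubulin, mitochondrial-mass and membrane-permeability phenotypes are per cents of cells with healthy nuclei. These cells were identified by CellPathfinder machine-learning gating of live cells that had been stained at seeding with Hoechst33342, BioTracker Green Microtubule Cytoskeleton Dye, MitoTracker Red and Annexin V Alexa Fluor 680 and imaged on a CQ1 microscope at 37°C and 5% CO2 after compound addition. The gating first set Hoechst high-intensity objects apart from normal cells, then split normal cells into healthy, pyknosed or fragmented nuclei, and pyknosed cells into mitotic or apoptotic.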

[1] = 12 h, 1 µM, compound concentration 1 uM, replicate 1
[2] = 12 h, 1 µM, compound concentration 1 uM, replicate 2
[3] = 12 h, 10 µM, compound concentration 10 uM, replicate 1
[4] = 12 h, 10 µM, compound concentration 10 uM, replicate 2
[5] = 24 h, 1 µM, compound concentration 1 uM, replicate 1
[6] = 24 h, 1 µM, compound concentration 1 uM, replicate 2
[7] = 24 h, 10 µM, compound concentration 10 uM, replicate 1
[8] = 24 h, 10 µM, compound concentration 10 uM, replicate 2
[9] = 48 h, 1 µM, compound concentration 1 uM, replicate 1
[10] = 48 h, 1 µM, compound concentration 1 uM, replicate 2
[11] = 48 h, 10 µM, compound concentration 10 uM, replicate 1
[12] = 48 h, 10 µM, compound concentration 10 uM, replicate 2

Cc1ccc(C)c(Oc2ccncc2C(=O)N2CCN(C3CC3)c3ccccc32)c1
Population Apoptotic (%) [1]: 53% | Population Fragmented Nuclei (%) [1]: 10% | Population Healthy Nuclei (%) [1]: 77% | Population Hoechst High Intensity Objects (%) [1]: 7% | Population Normal (%) [1]: 92% | Total Cell Count [1]: 135 | Population Apoptotic (%) [2]: 66% | Population Healthy Nuclei (%) [2]: 75% | Population Hoechst High Intensity Objects (%) [2]: 10% | Population Normal (%) [2]: 89% | Total Cell Count [2]: 73 | Population Apoptotic (%) [3]: 48% | Population Fragmented Nuclei (%) [3]: 15% | Population Healthy Nuclei (%) [3]: 61% | Population Hoechst High Intensity Objects (%) [3]: 6% | Population Mitotic Cells (%) [3]: 51% | Population Normal (%) [3]: 93% | Total Cell Count [3]: 132 | Population Apoptotic (%) [4]: 33% | Population Fragmented Nuclei (%) [4]: 6% | Population Healthy Nuclei (%) [4]: 72% | Population Hoechst High Intensity Objects (%) [4]: 3% | Population Normal (%) [4]: 96% | Total Cell Count [4]: 59 | Population Apoptotic (%) [5]: 47% | Population Fragmented Nuclei (%) [5]: 8% | Population Healthy Nuclei (%) [5]: 76% | Population Hoechst High Intensity Objects (%) [5]: 3% | Population Mitotic Cells (%) [5]: 52% | Population Normal (%) [5]: 96% | Total Cell Count [5]: 137 | Population Apoptotic (%) [6]: 42% | Population Fragmented Nuclei (%) [6]: 27% | Population Healthy Nuclei (%) [6]: 60% | Population Hoechst High Intensity Objects (%) [6]: 6% | Population Normal (%) [6]: 93% | Total Cell Count [6]: 71 | Population Apoptotic (%) [7]: 51% | Population Healthy Nuclei (%) [7]: 50% | Population Hoechst High Intensity Objects (%) [7]: 10% | Population Mitotic Cells (%) [7]: 48% | Population Normal (%) [7]: 89% | Total Cell Count [7]: 152 | Population Apoptotic (%) [8]: 53% | Population Healthy Nuclei (%) [8]: 66% | Population Hoechst High Intensity Objects (%) [8]: 7% | Population Normal (%) [8]: 92% | Total Cell Count [8]: 65 | Population Apoptotic (%) [9]: 46% | Population Fragmented Nuclei (%) [9]: 4% | Population Healthy Nuclei (%) [9]: 82% | Population Hoechst High Intensity Objects (%) [9]: 3% | Population Mitotic Cells (%) [9]: 53% | Population Normal (%) [9]: 96% | Total Cell Count [9]: 139 | Population Apoptotic (%) [10]: 36% | Population Fragmented Nuclei (%) [10]: 6% | Population Healthy Nuclei (%) [10]: 79% | Population Hoechst High Intensity Objects (%) [10]: 4% | Population Mitotic Cells (%) [10]: 63% | Population Normal (%) [10]: 95% | Total Cell Count [10]: 69 | Population Apoptotic (%) [11]: 61% | Population Fragmented Nuclei (%) [11]: 14% | Population Healthy Nuclei (%) [11]: 42% | Population Hoechst High Intensity Objects (%) [11]: 9% | Population Mitotic Cells (%) [11]: 38% | Population Normal (%) [11]: 90% | Total Cell Count [11]: 213 | Population Apoptotic (%) [12]: 33% | Population Fragmented Nuclei (%) [12]: 22% | Population Healthy Nuclei (%) [12]: 55% | Population Hoechst High Intensity Objects (%) [12]: 1% | Population Normal (%) [12]: 98% | Total Cell Count [12]: 83

CCCSc1nc(N[C@@H]2C[C@H]2c2ccc(F)c(F)c2)c2nnn([C@@H]3C[C@H](OCCO)[C@@H](O)[C@H]3O)c2n1 [TICAGRELOR]
Population Apoptotic (%) [1]: 23% | Population Fragmented Nuclei (%) [1]: 11% | Population Healthy Nuclei (%) [1]: 74% | Population Hoechst High Intensity Objects (%) [1]: 6% | Population Membrane Permeable-Phenotype (%) [1]: 4% | Population Mitochondria Different-Phenotype (%) [1]: 21% | Population Mitotic Cells (%) [1]: 76% | Population Normal (%) [1]: 93% | Population Pyknosed Nuclei (%) [1]: 14% | Population Tubulin-Different-Phenotype (%) [1]: 10% | Total Cell Count [1]: 116 | Population Apoptotic (%) [2]: 66% | Population Fragmented Nuclei (%) [2]: 1% | Population Healthy Nuclei (%) [2]: 93% | Population Hoechst High Intensity Objects (%) [2]: 5% | Population Membrane Permeable-Phenotype (%) [2]: 5% | Population Mitochondria Different-Phenotype (%) [2]: 18% | Population Mitotic Cells (%) [2]: 33% | Population Normal (%) [2]: 94% | Population Pyknosed Nuclei (%) [2]: 4% | Population Tubulin-Different-Phenotype (%) [2]: 13% | Total Cell Count [2]: 82 | Population Apoptotic (%) [3]: 87% | Population Fragmented Nuclei (%) [3]: 16% | Population Healthy Nuclei (%) [3]: 64% | Population Hoechst High Intensity Objects (%) [3]: 7% | Population Membrane Permeable-Phenotype (%) [3]: 37% | Population Mitochondria Different-Phenotype (%) [3]: 99% | Population Mitotic Cells (%) [3]: 12% | Population Normal (%) [3]: 92% | Population Pyknosed Nuclei (%) [3]: 19% | Population Tubulin-Different-Phenotype (%) [3]: 100% | Total Cell Count [3]: 125 | Population Apoptotic (%) [4]: 75% | Population Fragmented Nuclei (%) [4]: 7% | Population Healthy Nuclei (%) [4]: 79% | Population Hoechst High Intensity Objects (%) [4]: 11% | Population Membrane Permeable-Phenotype (%) [4]: 43% | Population Mitochondria Different-Phenotype (%) [4]: 98% | Population Mitotic Cells (%) [4]: 25% | Population Normal (%) [4]: 88% | Population Pyknosed Nuclei (%) [4]: 12% | Population Tubulin-Different-Phenotype (%) [4]: 96% | Total Cell Count [4]: 67 | Population Apoptotic (%) [5]: 9% | Population Fragmented Nuclei (%) [5]: 7% | Population Healthy Nuclei (%) [5]: 84% | Population Hoechst High Intensity Objects (%) [5]: 7% | Population Membrane Permeable-Phenotype (%) [5]: 3% | Population Mitochondria Different-Phenotype (%) [5]: 10% | Population Mitotic Cells (%) [5]: 90% | Population Normal (%) [5]: 92% | Population Pyknosed Nuclei (%) [5]: 7% | Population Tubulin-Different-Phenotype (%) [5]: 6% | Total Cell Count [5]: 116 | Population Apoptotic (%) [6]: 57% | Population Fragmented Nuclei (%) [6]: 3% | Population Healthy Nuclei (%) [6]: 87% | Population Hoechst High Intensity Objects (%) [6]: 2% | Population Membrane Permeable-Phenotype (%) [6]: 4% | Population Mitochondria Different-Phenotype (%) [6]: 20% | Population Mitotic Cells (%) [6]: 42% | Population Normal (%) [6]: 97% | Population Pyknosed Nuclei (%) [6]: 8% | Population Tubulin-Different-Phenotype (%) [6]: 11% | Total Cell Count [6]: 81 | Population Apoptotic (%) [7]: 94% | Population Fragmented Nuclei (%) [7]: 18% | Population Healthy Nuclei (%) [7]: 58% | Population Hoechst High Intensity Objects (%) [7]: 6% | Population Membrane Permeable-Phenotype (%) [7]: 55% | Population Mitochondria Different-Phenotype (%) [7]: 100% | Population Mitotic Cells (%) [7]: 5% | Population Normal (%) [7]: 93% | Population Pyknosed Nuclei (%) [7]: 22% | Total Cell Count [7]: 155 | Population Apoptotic (%) [8]: 83% | Population Fragmented Nuclei (%) [8]: 7% | Population Healthy Nuclei (%) [8]: 73% | Population Hoechst High Intensity Objects (%) [8]: 8% | Population Membrane Permeable-Phenotype (%) [8]: 65% | Population Mitochondria Different-Phenotype (%) [8]: 97% | Population Mitotic Cells (%) [8]: 16% | Population Normal (%) [8]: 91% | Population Pyknosed Nuclei (%) [8]: 19% | Population Tubulin-Different-Phenotype (%) [8]: 97% | Total Cell Count [8]: 80 | Population Apoptotic (%) [9]: 69% | Population Fragmented Nuclei (%) [9]: 6% | Population Healthy Nuclei (%) [9]: 87% | Population Hoechst High Intensity Objects (%) [9]: 4% | Population Mitochondria Different-Phenotype (%) [9]: 7% | Population Mitotic Cells (%) [9]: 30% | Population Normal (%) [9]: 95% | Population Pyknosed Nuclei (%) [9]: 5% | Population Tubulin-Different-Phenotype (%) [9]: 3% | Total Cell Count [9]: 107 | Population Apoptotic (%) [10]: 25% | Population Fragmented Nuclei (%) [10]: 4% | Population Healthy Nuclei (%) [10]: 88% | Population Hoechst High Intensity Objects (%) [10]: 3% | Population Membrane Permeable-Phenotype (%) [10]: 2% | Population Mitochondria Different-Phenotype (%) [10]: 12% | Population Mitotic Cells (%) [10]: 75% | Population Normal (%) [10]: 96% | Population Pyknosed Nuclei (%) [10]: 6% | Population Tubulin-Different-Phenotype (%) [10]: 9% | Total Cell Count [10]: 74 | Population Apoptotic (%) [11]: 89% | Population Fragmented Nuclei (%) [11]: 25% | Population Healthy Nuclei (%) [11]: 38% | Population Hoechst High Intensity Objects (%) [11]: 8% | Population Membrane Permeable-Phenotype (%) [11]: 60% | Population Mitochondria Different-Phenotype (%) [11]: 94% | Population Mitotic Cells (%) [11]: 10% | Population Normal (%) [11]: 91% | Population Pyknosed Nuclei (%) [11]: 36% | Population Tubulin-Different-Phenotype (%) [11]: 98% | Total Cell Count [11]: 230 | Population Apoptotic (%) [12]: 71% | Population Fragmented Nuclei (%) [12]: 17% | Population Healthy Nuclei (%) [12]: 60% | Population Hoechst High Intensity Objects (%) [12]: 11% | Population Membrane Permeable-Phenotype (%) [12]: 74% | Population Mitochondria Different-Phenotype (%) [12]: 97% | Population Mitotic Cells (%) [12]: 28% | Population Normal (%) [12]: 88% | Population Pyknosed Nuclei (%) [12]: 21% | Population Tubulin-Different-Phenotype (%) [12]: 97% | Total Cell Count [12]: 130
